Measurements taken from ChEMBL document CHEMBL1926551, “Design, synthesis and in vitro evaluation of novel chroman-4-one, chroman, and 2H-chromene derivatives as human rhinovirus capsid-binding inhibitors” (Bioorg Med Chem, 2011).
Active and inactive are the calls of the source. The rule behind the calls is not given here.

How the values were obtained:
[1] = Therapeutic index, ratio of TC50 for human HeLa cells to IC50 for Human rhinovirus 1B infected in human HeLa cells; assay type: cell-based; details: read-out: TI
Summary of the method: (§1)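 Therapeutic index calculated as HeLa TC50 (XTT, 3 days) divided by the plaque-reduction IC50 for the respective serotype.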

[2] = Cytotoxicity against human HeLa cells after 3 days by XTT based ELISA reader; assay type: cell-based; details: read-out: TC50
Summary of the method: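 HeLa cells seeded at 2 × 10^3 cells/well in growth medium (MEM, 8% FCS) with twofold compound dilutions from the maximum soluble concentration, triplicate wells. Matched ethanol controls were run. Plates were held 3 days at 37 °C, 5% CO2, then XTT was added (final 0.15 mg/mL) for 4 h.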

[3] = Therapeutic index, ratio of TC50 for human HeLa cells to IC50 for Human rhinovirus 14 infected in human HeLa cells; assay type: cell-based; details: read-out: TI; summary of the method: as §1
[4] = tested on: rhinovirus A1B; experiment: Antiviral activity against Human rhinovirus 1B infected in human HeLa cells assessed as inhibition of virus induced-plaque formation after 3 days by neutral red-based plaque reduction assay; assay type: functional, organism-based; details: Rhinovirus A, 72 h
Summary of the method: (§2)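 HeLa (Ohio) monolayers infected with virus giving about 100 plaques/well and adsorbed 1 h at 33 °C. The inoculum was removed and cells were overlaid with plaque medium ± fourfold compound dilutions, starting from the maximum non-cytotoxic concentration (MNTC). After 3 days at 33 °C, cells were stained with neutral red (0.2 mg/mL in PBS, pH 7.4) and plaques counted, triplicate wells.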

[5] = Cytotoxicity against human HeLa cells after 3 days by microscopic analysis; assay type: cell-based; details: read-out: MNCC
Summary of the method: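 HeLa cells exposed to twofold compound dilutions for 3 days at 37 °C and morphology scored microscopically on day 3. The MNTC is the highest concentration leaving morphology and viability unchanged in 100% of cells.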

[6] = tested on: rhinovirus B14; experiment: Antiviral activity against Human rhinovirus 14 infected in human HeLa cells assessed as inhibition of virus induced-plaque formation after 3 days by neutral red-based plaque reduction assay; assay type: functional, organism-based; details: Rhinovirus B, 72 h
Summary of the method: (§3)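 HeLa (Ohio) monolayers infected with virus giving about 100 plaques/well and adsorbed 1 h at 33 °C. The inoculum was removed and cells were overlaid with plaque medium ± fourfold compound dilutions, starting from the maximum non-cytotoxic concentration (MNTC). After 3 days at 33 °C, cells were stained with neutral red (0.2 mg/mL in PBS, pH 7.4) and plaques counted, triplicate wells. IC50 came from % plaque reduction vs log dose; where 50% was not reached, % inhibition at the MNTC was reported.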

[7] = tested on: rhinovirus B14; experiment: Antiviral activity against Human rhinovirus 14 infected in human HeLa cells assessed as inhibition of virus induced-plaque formation at 12.5 uM after 3 days by neutral red-based plaque reduction assay; assay type: functional; details: Rhinovirus B, 72 h; summary of the method: as §3
[8] = tested on: rhinovirus A1B; experiment: Antiviral activity against Human rhinovirus 1B infected in human HeLa cells assessed as reduction of viral yield at 42 uM treated 6 hrs after viral adsorption measured after 10 hrs by neutral red-based plaque reduction assay; assay type: functional; details: Rhinovirus A
[9] = tested on: rhinovirus A1B; experiment: Antiviral activity against Human rhinovirus 1B infected in human HeLa cells assessed as reduction of viral yield at 42 uM treated 15 mins after viral adsorption measured after 10 hrs by neutral red-based plaque reduction assay; assay type: functional; details: Rhinovirus A
[10] = tested on: rhinovirus A1B; experiment: Antiviral activity against Human rhinovirus 1B infected in human HeLa cells assessed as reduction of viral yield at 42 uM treated at the end of viral adsorption followed by washout after 6 hrs measured after 10 hrs by neutral red-based plaque reduction assay; assay type: functional; details: Rhinovirus A
[11] = tested on: rhinovirus A1B; experiment: Antiviral activity against Human rhinovirus 1B infected in human HeLa cells assessed as reduction of viral yield at 42 uM treated 45 mins after viral adsorption measured after 10 hrs by neutral red-based plaque reduction assay; assay type: functional; details: Rhinovirus A
[12] = tested on: rhinovirus A1B; experiment: Antiviral activity against Human rhinovirus 1B infected in human HeLa cells assessed as reduction of viral yield at 42 uM treated 30 mins after viral adsorption measured after 10 hrs by neutral red-based plaque reduction assay; assay type: functional; details: Rhinovirus A
[13] = tested on: rhinovirus A1B; experiment: Antiviral activity against Human rhinovirus 1B infected in human HeLa cells assessed as reduction of viral yield at 42 uM treated 60 mins after viral adsorption measured after 10 hrs by neutral red-based plaque reduction assay; assay type: functional; details: Rhinovirus A
[14] = tested on: rhinovirus A1B; experiment: Antiviral activity against Human rhinovirus 1B assessed as reduction in infectivity titers at 42 uM after 1 hr using HeLa cell monolayers by plaque assay (reference value: 5.33 * 10^6 PFU/mL); assay type: functional
Summary of the method: (§4)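 HRV 1B suspension at high titre incubated ± 42 µM compound for 1 h at 33 °C. It was then serially diluted 10-fold to reach non-inhibitory free compound levels, and infectivity was titrated by plaque assay on HeLa monolayers.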

[15] = tested on: rhinovirus A1B; experiment: Antiviral activity against Human rhinovirus 1B infected in human HeLa cells assessed as reduction of viral yield at 42 uM treated at the end of viral adsorption measured after 10 hrs by neutral red-based plaque reduction assay; assay type: functional, organism-based; details: TDE = time-dependent effect
[16] = tested on: rhinovirus A1B; experiment: Antiviral activity against Human rhinovirus 1B infected in human HeLa cells assessed as reduction of viral yield at 42 uM treated 2 hrs after viral adsorption measured after 10 hrs by neutral red-based plaque reduction assay; assay type: functional; details: Rhinovirus A
[17] = tested on: rhinovirus A1B; experiment: Antiviral activity against Human rhinovirus 1B infected in human HeLa cells measured after dilution; assay type: functional, organism-based; summary of the method: as §4
[18] = tested on: rhinovirus A1B; experiment: Antiviral activity against Human rhinovirus 1B infected in human HeLa cells assessed as reduction of viral yield at 42 uM treated during viral adsorption measured after 10 hrs by neutral red-based plaque reduction assay; assay type: functional; details: Rhinovirus A
Summary of the method: (§5)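 One-step growth: confluent HeLa monolayers infected with HRV 1B at MOI 5. Virus bound 1 h at 4 °C, then washed thrice with cold PBS; cultures were incubated at 33 °C to 10 h p.i. 42 µM compound was present either during binding only or throughout binding plus replication. Cultures were freeze-thawed three times, clarified, and yield titrated by plaque assay on HeLa.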

[19] = tested on: rhinovirus A1B; experiment: Antiviral activity against Human rhinovirus 1B in human HeLa cell monolayers assessed as reduction of viral infectivity at 42 uM at 56 degC pre-treated for 1 hr before thermal treatment measured after 20 mins by plaque assay (reference value: 2.9 log PFU/mL); assay type: functional
[20] = tested on: rhinovirus A1B; experiment: Antiviral activity against Human rhinovirus 1B in human HeLa cell monolayers assessed as reduction of viral infectivity at 42 uM at pH 5 pre-treated for 1 hr before mild acid treatment measured after 30 mins by plaque assay (reference value: 3.8 log PFU/mL); assay type: functional
[21] = tested on: rhinovirus A1B; experiment: Antiviral activity against Human rhinovirus 1B infected in human HeLa cells assessed as reduction of viral yield at 42 uM treated 4 hrs after viral adsorption measured after 10 hrs by neutral red-based plaque reduction assay; assay type: functional; details: Rhinovirus A
[22] = tested on: rhinovirus A1B; experiment: Antiviral activity against Human rhinovirus 1B infected in human HeLa cells assessed as reduction of viral yield at 42 uM at 4 degC treated immediately after viral adsorption after 1 hr by neutral red-based plaque reduction assay; assay type: functional, organism-based
[23] = tested on: rhinovirus A1B; experiment: Antiviral activity against Human rhinovirus 1B infected in human HeLa cells assessed as reduction of viral yield at 42 uM treated before viral adsorption measured after 10 hrs by neutral red-based plaque reduction assay; assay type: functional; details: Rhinovirus A
[24] = tested on: rhinovirus A1B; experiment: Antiviral activity against Human rhinovirus 1B infected in human HeLa cells assessed as reduction of viral yield at 42 uM treated at the end of viral adsorption followed by washout after 30 mins to 1 hr measured after 10 hrs by neutral red-based plaque reduction assay; assay type: functional; details: Rhinovirus A
[25] = tested on: rhinovirus A1B; experiment: Antiviral activity against Human rhinovirus 1B infected in human HeLa cells assessed as reduction of viral yield at 42 uM treated together with viral inoculum after 10 hrs by neutral red-based plaque reduction assay; assay type: functional; details: Rhinovirus A; summary of the method: as §5
[26] = tested on: rhinovirus B14; experiment: Antiviral activity against Human rhinovirus 14 infected in human HeLa cells assessed as inhibition of virus induced-plaque formation at 25 uM after 3 days by neutral red-based plaque reduction assay; assay type: functional; details: Rhinovirus B, 72 h; summary of the method: as §2
[27] = Ratio of IC50 for Human rhinovirus 1B to IC50 for Human rhinovirus 14; assay type: functional

## Clc1ccc(C/C=C/C2=Cc3ccccc3OC2)cc1
[1]
  selectivity ratio: 27.7
[2]
  CC50 at 72 h: 100 µM
[3]
  selectivity ratio: 2.22
[4]
  IC50: 3.61 µM
[5]
  MNTC at 72 h: 50 µM
[6]
  IC50: 45.1 µM

## Clc1ccc(/C=C/C=C2\COc3ccccc3C2)cc1
[1]
  selectivity ratio: 36
[2]
  CC50 at 72 h: 50 µM
[3]
  selectivity ratio: 8.31
[4]
  IC50: 1.39 µM
[5]
  MNTC at 72 h: 25 µM
[6]
  IC50: 6.02 µM

## Fc1ccc2c(c1)C/C(=C/C=C/c1ccccc1)CO2
[1]
  selectivity ratio: 13.5
[2]
  CC50 at 72 h: 75 µM
[3]
  selectivity ratio: 2.05
[4]
  IC50: 5.57 µM
[5]
  MNTC at 72 h: 50 µM
[6]
  IC50: 36.5 µM

## O=C1/C(=C/C=C/c2ccccc2)COc2ccccc21
[1]
  selectivity ratio: 29.4
[7]
  inhibition at 12.5 µM: 7.2%
[2]
  CC50 at 72 h: 25 µM
[4]
  IC50: 0.85 µM
[5]
  MNTC at 72 h: 12.5 µM

## Clc1ccc2c(c1)C=C(/C=C/Cc1ccccc1)CO2
[8]
  inhibition at 42 µM: 1%
[1]
  selectivity ratio: 59.5
[7]
  inhibition at 12.5 µM: 23%
[9]
  inhibition at 42 µM: > 80%
[2]
  CC50 at 72 h: 25 µM
[10]
  inhibition at 42 µM: 93%
[11]
  inhibition at 42 µM: > 80%
[12]
  inhibition at 42 µM: > 80%
[13]
  inhibition at 42 µM: > 80%
[4]
  IC50: 0.42 µM
[14]
  PFU/ml: 5110000
[15]
  inhibition: tde
[16]
  inhibition at 42 µM: 31%
[5]
  MNTC at 72 h: 12.5 µM
[17]
  Activity: inactive
[18]
  inhibition at 42 µM: 16%
[19]
  log10PFU/ml: 1.8
[20]
  log10PFU/ml: 2.8
[21]
  inhibition at 42 µM: 12%
[22]
  inhibition: Active
[23]
  inhibition at 42 µM: 6%
[24]
  inhibition at 42 µM: 35%
[25]
  inhibition at 42 µM: 88.5%

## Clc1ccc2c(c1)C/C(=C/C=C/c1ccccc1)CO2
[1]
  selectivity ratio: 17.9
[2]
  CC50 at 72 h: 50 µM
[4]
  IC50: 2.79 µM
[5]
  MNTC at 72 h: 25 µM
[26]
  inhibition at 25 µM: 30.3%

## O=C1/C(=C/C=C/c2ccc(Cl)cc2)COc2ccc(Cl)cc21
[1]
  selectivity ratio: 7.46
[2]
  CC50 at 72 h: 25 µM
[3]
  selectivity ratio: 17.6
[4]
  IC50: 3.35 µM
[27]
  Ratio IC50: 2
[5]
  MNTC at 72 h: 12.5 µM
[6]
  IC50: 1.42 µM

## Clc1ccc(/C=C/C=C2\COc3ccc(Cl)cc3C2)cc1
[1]
  selectivity ratio: 2.18
[2]
  CC50 at 72 h: 25 µM
[3]
  selectivity ratio: 3.02
[4]
  IC50: 11.5 µM
[5]
  MNTC at 72 h: 12.5 µM
[6]
  IC50: 8.27 µM

## C(/C=C/c1ccccc1)=C1/COc2ccccc2C1
[1]
  selectivity ratio: 101
[2]
  CC50 at 72 h: 100 µM
[3]
  selectivity ratio: 2.1
[4]
  IC50: 0.99 µM
[5]
  MNTC at 72 h: 50 µM
[6]
  IC50: 47.6 µM

## C1=C(/C=C/Cc2ccccc2)COc2ccccc21
[1]
  selectivity ratio: 5.52
[2]
  CC50 at 72 h: 75 µM
[3]
  selectivity ratio: 6.76
[4]
  IC50: 13.6 µM
[5]
  MNTC at 72 h: 50 µM
[6]
  IC50: 11.1 µM

## O=C1/C(=C/C=C/c2ccc(Cl)cc2)COc2ccccc21
[1]
  selectivity ratio: 19.7
[2]
  CC50 at 72 h: 50 µM
[4]
  IC50: 2.54 µM
[5]
  MNTC at 72 h: 25 µM
[26]
  inhibition at 25 µM: 17.1%

## O=C1/C(=C/C=C/c2ccccc2)COc2ccc(F)cc21
[1]
  selectivity ratio: 10
[2]
  CC50 at 72 h: 50 µM
[3]
  selectivity ratio: 2.94
[4]
  IC50: 4.98 µM
[5]
  MNTC at 72 h: 25 µM
[6]
  IC50: 17 µM

## Clc1ccc(C/C=C/C2=Cc3cc(Cl)ccc3OC2)cc1
[1]
  selectivity ratio: 10.3
[2]
  CC50 at 72 h: 100 µM
[4]
  IC50: 9.73 µM
[5]
  MNTC at 72 h: 25 µM
[26]
  inhibition at 25 µM: 27%

## O=C1/C(=C/C#Cc2ccccc2)COc2ccccc21
[1]
  selectivity ratio: 5.38
[2]
  CC50 at 72 h: 50 µM
[3]
  selectivity ratio: 2.5
[4]
  IC50: 9.3 µM
[5]
  MNTC at 72 h: 25 µM
[6]
  IC50: 20 µM

## O=C1/C(=C/C#Cc2ccccc2)COc2ccc(Cl)cc21
[1]
  selectivity ratio: 9.51
[2]
  CC50 at 72 h: 75 µM
[3]
  selectivity ratio: 2.47
[4]
  IC50: 7.89 µM
[5]
  MNTC at 72 h: 50 µM
[6]
  IC50: 30.4 µM

## O=C1/C(=C/C=C/c2ccccc2)COc2ccc(Cl)cc21
[1]
  selectivity ratio: 50.5
[2]
  CC50 at 72 h: 50 µM
[4]
  IC50: 0.99 µM
[5]
  MNTC at 72 h: 25 µM
[26]
  inhibition at 25 µM: 48.6%
